According to ChEMBL document CHEMBL1145465, “PhoU is a persistence switch involved in persister formation and tolerance to multiple antibiotics and stresses in Escherichia coli” (2007):

Assays:
Assay type in all cases: functional
Escherichia coli [1] = assay: Antibacterial activity against Escherichia coli K12 mutant JHU313 containing plasmid vector at 0.1 ug/ml after 48 hrs by disc diffusion method
In short: (§1)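 Kirby-Bauer disc assay: log-phase LB culture was spread on LB agar for confluent growth. 7-mm nitrocellulose discs were soaked in antibiotic at the listed concentration and placed on the agar. After 48 h at 37°C, the diameter of the inhibition zone was measured in mm.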

Escherichia coli [2] = assay: Antibacterial activity against Escherichia coli K12 containing deletion deltaphoU mutant assessed as cell count in stationary phase at 3 ug/ml after 5 days
In short: (§2)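 Log-phase or stationary-phase cultures of the ΔphoU deletion mutant (Datsenko–Wanner construction) were exposed to norfloxacin 3 μg/ml in MOPS minimal medium, pH 5.0, at 37°C without shaking, for up to 10 days. Sampled aliquots were washed in saline and plated on LB agar for CFU/ml.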

Escherichia coli [3] = assay: Antibacterial activity against Escherichia coli K12 containing PhoU mutant assessed as cell count in log phase at 3 ug/ml after 10 days
In short: (§3)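 Log-phase or stationary-phase cultures were exposed to ampicillin (100 μg/ml) or norfloxacin (3 μg/ml) in MOPS minimal medium, pH 5.0, at 37°C without shaking, for 5 h to 10 days. Aliquots were saline-washed and plated on LB for CFU/ml.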

Escherichia coli [4] = assay: Antibacterial activity against Escherichia coli K12 PhoU wild type W3110 assessed as cell count in stationary phase at 3 ug/ml after 3 days; in short: as §3
Escherichia coli [5] = assay: Antibacterial activity against Escherichia coli K12 containing PhoU mutant assessed as cell count in stationary phase at 3 ug/ml after 5 days; in short: as §3
Escherichia coli [6] = assay: Antibacterial activity against Escherichia coli K12 containing deletion deltaphoU mutant assessed as cell count in stationary phase at 3 ug/ml after 10 days; in short: as §2
Escherichia coli [7] = assay: Antibacterial activity against Escherichia coli K12 containing PhoU mutant assessed as cell count in log phase at 3 ug/ml after 5 days; in short: as §3
Escherichia coli [8] = assay: Antibacterial activity against Escherichia coli K12 mutant JHU313 at 100 ug/ml after 48 hrs by disc diffusion method; in short: as §1
Escherichia coli [9] = assay: Antibacterial activity against Escherichia coli K12 containing deletion deltaphoBR mutant assessed as cell count in stationary phase at 100 ug/ml after 5 hrs
In short: (§4)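 Deletion mutants were made by the Datsenko–Wanner method. Log-phase or stationary-phase cultures were exposed to ampicillin at 100 μg/ml. CFU/ml was determined at the start and after 5, 24 and 72 h of exposure.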

Escherichia coli [10] = assay: Antibacterial activity against Escherichia coli K12 containing deletion deltahipA mutant assessed as cell count in log phase at 100 ug/ml after 24 hrs; in short: as §4
Escherichia coli [11] = assay: Antibacterial activity against Escherichia coli K12 PhoU wild type W3110 assessed as cell count in log phase at 100 ug/ml after 3 days
In short: (§5)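 Log-phase or stationary-phase cultures exposed to ampicillin 100 μg/ml in MOPS minimal medium (pH 5.0) at 37°C without shaking, for 5 h up to 10 days. Aliquots were taken at each time point, washed in saline and plated on LB plates for viable CFU/ml.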

Escherichia coli [12] = assay: Antibacterial activity against Escherichia coli K12 PhoU wild type W3110 assessed as cell count in log phase at 100 ug/ml after 1 week; in short: as §5
Escherichia coli [13] = assay: Antibacterial activity against Escherichia coli K12 mutant JHU313 containing plasmid vector at 25 ug/ml after 48 hrs by disc diffusion method
In short: (§6)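 Kirby-Bauer paper-disc assay: log-phase E. coli (10⁸ bacteria) grown in LB broth, spread on LB agar for confluent growth; 7 mm nitrocellulose discs soaked with antibiotic solution at the listed concentration (μg/ml) placed on surface; incubated 37°C for 48 h; diameter of growth-inhibition zone measured in mm. Strain is the phoU transposon mutant transformed by electroporation with empty vector control.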

Escherichia coli [14] = assay: Antibacterial activity against Escherichia coli K12 mutant JHU313 containing plasmid vector at 6 ug/ml after 48 hrs by disc diffusion method; in short: as §6

CCn1cc(C(=O)O)c(=O)c2cc(F)c(N3CCNCC3)cc21 [NORFLOXACIN]
inhibition zone (IZ) (Escherichia coli [1]): 29 mm
CFU (Escherichia coli [2]): 0 mL⁻¹
CFU (Escherichia coli [3]): 0 mL⁻¹
CFU (Escherichia coli [4]): 1 10^8/ml
CFU (Escherichia coli [5]): 0 mL⁻¹
CFU (Escherichia coli [6]): 0 mL⁻¹
CFU (Escherichia coli [7]): 0 mL⁻¹

CC1(C)S[C@@H]2[C@H](NC(=O)[C@H](N)c3ccccc3)C(=O)N2[C@H]1C(=O)O [AMPICILLIN]
inhibition zone (IZ) (Escherichia coli [8]): 40 mm
CFU (Escherichia coli [9]): 3 10^9/ml
CFU (Escherichia coli [10]): 1 10^3/ml
CFU (Escherichia coli [11]): 0 mL⁻¹
CFU (Escherichia coli [12]): 0 mL⁻¹
inhibition zone (IZ) (Escherichia coli [13]): 40 mm
inhibition zone (IZ) (Escherichia coli [14]): 34 mm
